Results as given in ChEMBL document CHEMBL1781932 (J Med Chem, 2011).
Converted amounts (≈) assume the structure as drawn.

Experiments:
Assay type in all cases: functional
Escherichia coli [1] = test: Antimicrobial activity against tetracycline-resistant Escherichia coli isolate 155 harboring tetA gene by CLSI dilution method
Staphylococcus aureus [2] = test: Antimicrobial activity against tetracycline-susceptible Staphylococcus aureus isolate 101 by CLSI dilution method
Klebsiella pneumoniae [3] = test: Antimicrobial activity against tetracycline-susceptible Klebsiella pneumoniae isolate 109 by CLSI dilution method
Summary of the method: (§1)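 Broth microdilution per CLSI in fresh cation-adjusted Mueller Hinton broth, kept at 4 °C before testing, with defibrinated horse blood added as appropriate. Strains were from ATCC. MIC in µg/mL. Runs were accepted when comparator antibiotics against ATCC quality-control strains fell within recommended ranges.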

Enterococcus faecalis [4] = test: Antimicrobial activity against tetracycline-susceptible Enterococcus faecalis isolate 103 by CLSI dilution method; summary of the method: as §1
Pseudomonas aeruginosa = test: Antimicrobial activity against tetracycline-susceptible Pseudomonas aeruginosa isolate 111 by CLSI dilution method; summary of the method: as §1
Enterococcus faecalis [5] = test: Antimicrobial activity against tetracycline-resistant Enterococcus faecalis isolate 159 harboring […] gene by CLSI dilution method
Streptococcus pneumoniae [6] = test: Antimicrobial activity against tetracycline-susceptible Streptococcus pneumoniae isolate 106 by CLSI dilution method; summary of the method: as §1
Enterobacter cloacae = test: Antimicrobial activity against tetracycline-susceptible Enterobacter cloacae isolate 108 by CLSI dilution method; summary of the method: as §1
Klebsiella pneumoniae [7] = test: Antimicrobial activity against tetracycline-resistant Klebsiella pneumoniae isolate 153 harboring tetA gene by CLSI dilution method
Streptococcus pneumoniae [8] = test: Antimicrobial activity against tetracycline-resistant Streptococcus pneumoniae isolate 160 harboring tetM gene by CLSI dilution method
Acinetobacter baumannii = test: Antimicrobial activity against tetracycline-susceptible Acinetobacter baumannii isolate 110 by CLSI dilution method; summary of the method: as §1
Staphylococcus aureus [9] = test: Antimicrobial activity against tetracycline-resistant Staphylococcus aureus isolate 158 harboring tetK gene by CLSI dilution method
Escherichia coli [10] = test: Antimicrobial activity against tetracycline-susceptible Escherichia coli isolate 107 by CLSI dilution method; summary of the method: as §1
Staphylococcus aureus [11] = test: Antimicrobial activity against methicillin-, tetracycline-resistant Staphylococcus aureus isolate 161 harboring tetM gene by CLSI dilution method

## CN(C)Cc1ccc2c(F)c3c(c(O)c2c1)C(=O)C1=C(O)[C@]2(O)C(=O)C(C(N)=O)=C(O)[C@@H](N(C)C)[C@@H]2C[C@@H]1C3
Escherichia coli [1]
  MIC: 4 µg/mL (≈ 7.41 µM)
Staphylococcus aureus [2]
  MIC: 0.5 µg/mL (≈ 0.927 µM)
Klebsiella pneumoniae [3]
  MIC: 2 µg/mL (≈ 3.71 µM)
Enterococcus faecalis [4]
  MIC: 0.25 µg/mL (≈ 0.463 µM)
Pseudomonas aeruginosa
  MIC: 32 µg/mL (≈ 59.3 µM)
Enterococcus faecalis [5]
  MIC: 1 µg/mL (≈ 1.85 µM)
Streptococcus pneumoniae [6]
  MIC: 0.0156 µg/mL (≈ 0.0289 µM)
Enterobacter cloacae
  MIC: 4 µg/mL (≈ 7.41 µM)
Klebsiella pneumoniae [7]
  MIC: 4 µg/mL (≈ 7.41 µM)
Streptococcus pneumoniae [8]
  MIC: 8 µg/mL (≈ 14.8 µM)
Acinetobacter baumannii
  MIC: 0.5 µg/mL (≈ 0.927 µM)
Staphylococcus aureus [9]
  MIC: 0.25 µg/mL (≈ 0.463 µM)

## CN(C)C1CN(Cc2ccc3cc4c(c(O)c3c2)C(=O)C2=C(O)[C@]3(O)C(=O)C(C(N)=O)=C(O)[C@@H](N(C)C)[C@@H]3C[C@@H]2C4)C1
Escherichia coli [1]
  MIC: 16 µg/mL (≈ 27.7 µM)
Staphylococcus aureus [2]
  MIC: 2 µg/mL (≈ 3.47 µM)
Enterococcus faecalis [4]
  MIC: 1 µg/mL (≈ 1.73 µM)
Pseudomonas aeruginosa
  MIC: > 32 µg/mL
Streptococcus pneumoniae [6]
  MIC: 0.0625 µg/mL (≈ 0.108 µM)
Klebsiella pneumoniae [7]
  MIC: 8 µg/mL (≈ 13.9 µM)
Streptococcus pneumoniae [8]
  MIC: 1 µg/mL (≈ 1.73 µM)
Acinetobacter baumannii
  MIC: 4 µg/mL (≈ 6.94 µM)
Staphylococcus aureus [9]
  MIC: 1 µg/mL (≈ 1.73 µM)

## CN(C)[C@@H]1C(O)=C(C(N)=O)C(=O)[C@@]2(O)C(O)=C3C(=O)c4c(cc5ccc(CN6CC(C#N)C6)cc5c4O)C[C@H]3C[C@@H]12
Escherichia coli [10]
  MIC: 4 µg/mL (≈ 7.16 µM)
Escherichia coli [1]
  MIC: > 32 µg/mL
Staphylococcus aureus [2]
  MIC: 1 µg/mL (≈ 1.79 µM)
Klebsiella pneumoniae [3]
  MIC: 8 µg/mL (≈ 14.3 µM)
Enterococcus faecalis [4]
  MIC: 1 µg/mL (≈ 1.79 µM)
Pseudomonas aeruginosa
  MIC: > 32 µg/mL
Enterococcus faecalis [5]
  MIC: 4 µg/mL (≈ 7.16 µM)
Staphylococcus aureus [11]
  MIC: 2 µg/mL (≈ 3.58 µM)
Streptococcus pneumoniae [6]
  MIC: 0.25 µg/mL (≈ 0.448 µM)
Klebsiella pneumoniae [7]
  MIC: 32 µg/mL (≈ 57.3 µM)
Streptococcus pneumoniae [8]
  MIC: 1 µg/mL (≈ 1.79 µM)
Staphylococcus aureus [9]
  MIC: 1 µg/mL (≈ 1.79 µM)

## CCNCc1ccc2c(F)c3c(c(O)c2c1)C(=O)C1=C(O)[C@]2(O)C(=O)C(C(N)=O)=C(O)[C@@H](N(C)C)[C@@H]2C[C@@H]1C3
Escherichia coli [10]
  MIC: 1 µg/mL (≈ 1.85 µM)
Escherichia coli [1]
  MIC: 8 µg/mL (≈ 14.8 µM)
Staphylococcus aureus [2]
  MIC: 0.5 µg/mL (≈ 0.927 µM)
Klebsiella pneumoniae [3]
  MIC: 4 µg/mL (≈ 7.41 µM)
Enterococcus faecalis [4]
  MIC: 0.25 µg/mL (≈ 0.463 µM)
Pseudomonas aeruginosa
  MIC: 16 µg/mL (≈ 29.7 µM)
Enterococcus faecalis [5]
  MIC: 2 µg/mL (≈ 3.71 µM)
Staphylococcus aureus [11]
  MIC: 2 µg/mL (≈ 3.71 µM)
Streptococcus pneumoniae [6]
  MIC: 0.0313 µg/mL (≈ 0.058 µM)
Enterobacter cloacae
  MIC: 2 µg/mL (≈ 3.71 µM)
Klebsiella pneumoniae [7]
  MIC: 8 µg/mL (≈ 14.8 µM)
Acinetobacter baumannii
  MIC: 1 µg/mL (≈ 1.85 µM)

## CN(C)[C@@H]1C(O)=C(C(N)=O)C(=O)[C@@]2(O)C(O)=C3C(=O)c4c(c(F)c5ccc(CNC6CC6)cc5c4O)C[C@H]3C[C@@H]12
Escherichia coli [10]
  MIC: 2 µg/mL (≈ 3.63 µM)
Escherichia coli [1]
  MIC: 8 µg/mL (≈ 14.5 µM)
Klebsiella pneumoniae [3]
  MIC: 4 µg/mL (≈ 7.25 µM)
Enterococcus faecalis [4]
  MIC: 0.5 µg/mL (≈ 0.907 µM)
Pseudomonas aeruginosa
  MIC: > 32 µg/mL
Enterococcus faecalis [5]
  MIC: 2 µg/mL (≈ 3.63 µM)
Staphylococcus aureus [11]
  MIC: 2 µg/mL (≈ 3.63 µM)
Streptococcus pneumoniae [6]
  MIC: 0.0625 µg/mL (≈ 0.113 µM)
Enterobacter cloacae
  MIC: 4 µg/mL (≈ 7.25 µM)
Klebsiella pneumoniae [7]
  MIC: 8 µg/mL (≈ 14.5 µM)
Acinetobacter baumannii
  MIC: 0.25 µg/mL (≈ 0.453 µM)

## COc1c2c(c(O)c3cc(CNC(C)(C)C)ccc13)C(=O)C1=C(O)[C@]3(O)C(=O)C(C(N)=O)=C(O)[C@@H](N(C)C)[C@@H]3C[C@@H]1C2
Escherichia coli [10]
  MIC: 1 µg/mL (≈ 1.73 µM)
Escherichia coli [1]
  MIC: 8 µg/mL (≈ 13.8 µM)
Staphylococcus aureus [2]
  MIC: 0.25 µg/mL (≈ 0.431 µM)
Enterococcus faecalis [4]
  MIC: 0.25 µg/mL (≈ 0.431 µM)
Pseudomonas aeruginosa
  MIC: 16 µg/mL (≈ 27.6 µM)
Streptococcus pneumoniae [6]
  MIC: 0.0156 µg/mL (≈ 0.0269 µM)
Klebsiella pneumoniae [7]
  MIC: 8 µg/mL (≈ 13.8 µM)
Streptococcus pneumoniae [8]
  MIC: 0.5 µg/mL (≈ 0.863 µM)
Acinetobacter baumannii
  MIC: 2 µg/mL (≈ 3.45 µM)
Staphylococcus aureus [9]
  MIC: 0.25 µg/mL (≈ 0.431 µM)

## COc1c2c(c(O)c3cc(CN(C)C)ccc13)C(=O)C1=C(O)[C@]3(O)C(=O)C(C(N)=O)=C(O)[C@@H](N(C)C)[C@@H]3C[C@@H]1C2
Escherichia coli [1]
  MIC: 8 µg/mL (≈ 14.5 µM)
Staphylococcus aureus [2]
  MIC: 0.25 µg/mL (≈ 0.453 µM)
Klebsiella pneumoniae [3]
  MIC: 4 µg/mL (≈ 7.25 µM)
Enterococcus faecalis [4]
  MIC: 0.25 µg/mL (≈ 0.453 µM)
Pseudomonas aeruginosa
  MIC: 32 µg/mL (≈ 58 µM)
Staphylococcus aureus [11]
  MIC: 2 µg/mL (≈ 3.63 µM)
Streptococcus pneumoniae [6]
  MIC: 0.0156 µg/mL (≈ 0.0283 µM)
Streptococcus pneumoniae [8]
  MIC: 0.25 µg/mL (≈ 0.453 µM)
Acinetobacter baumannii
  MIC: 1 µg/mL (≈ 1.81 µM)
Staphylococcus aureus [9]
  MIC: 0.25 µg/mL (≈ 0.453 µM)

## CN(C)c1c2c(c(O)c3cc(CN4CCCC4)ccc13)C(=O)C1=C(O)[C@]3(O)C(=O)C(C(N)=O)=C(O)[C@@H](N(C)C)[C@@H]3C[C@@H]1C2
Escherichia coli [10]
  MIC: 2 µg/mL (≈ 3.39 µM)
Escherichia coli [1]
  MIC: 8 µg/mL (≈ 13.5 µM)
Staphylococcus aureus [2]
  MIC: 0.5 µg/mL (≈ 0.846 µM)
Enterococcus faecalis [4]
  MIC: 0.25 µg/mL (≈ 0.423 µM)
Pseudomonas aeruginosa
  MIC: > 32 µg/mL
Enterococcus faecalis [5]
  MIC: 2 µg/mL (≈ 3.39 µM)
Staphylococcus aureus [11]
  MIC: 2 µg/mL (≈ 3.39 µM)
Streptococcus pneumoniae [6]
  MIC: < 0.0156 µg/mL
Enterobacter cloacae
  MIC: 16 µg/mL (≈ 27.1 µM)
Klebsiella pneumoniae [7]
  MIC: 32 µg/mL (≈ 54.2 µM)
Acinetobacter baumannii
  MIC: 16 µg/mL (≈ 27.1 µM)
Staphylococcus aureus [9]
  MIC: 0.5 µg/mL (≈ 0.846 µM)

## COc1c2c(c(O)c3cc(F)ccc13)C(=O)C1=C(O)[C@]3(O)C(=O)C(C(N)=O)=C(O)[C@@H](N(C)C)[C@@H]3C[C@@H]1C2
Escherichia coli [10]
  MIC: 16 µg/mL (≈ 31.2 µM)
Escherichia coli [1]
  MIC: 16 µg/mL (≈ 31.2 µM)
Staphylococcus aureus [2]
  MIC: 0.125 µg/mL (≈ 0.244 µM)
Klebsiella pneumoniae [3]
  MIC: 32 µg/mL (≈ 62.4 µM)
Enterococcus faecalis [4]
  MIC: 0.5 µg/mL (≈ 0.976 µM)
Pseudomonas aeruginosa
  MIC: > 32 µg/mL
Staphylococcus aureus [11]
  MIC: 0.5 µg/mL (≈ 0.976 µM)
Enterobacter cloacae
  MIC: > 32 µg/mL
Klebsiella pneumoniae [7]
  MIC: > 32 µg/mL
Streptococcus pneumoniae [8]
  MIC: 8 µg/mL (≈ 15.6 µM)
Acinetobacter baumannii
  MIC: 1 µg/mL (≈ 1.95 µM)
Staphylococcus aureus [9]
  MIC: 0.125 µg/mL (≈ 0.244 µM)

## CN(C)Cc1cccc2c(O)c3c(cc12)C[C@H]1C[C@H]2[C@H](N(C)C)C(O)=C(C(N)=O)C(=O)[C@@]2(O)C(O)=C1C3=O
Escherichia coli [10]
  MIC: 4 µg/mL (≈ 7.67 µM)
Escherichia coli [1]
  MIC: > 32 µg/mL
Staphylococcus aureus [2]
  MIC: 1 µg/mL (≈ 1.92 µM)
Enterococcus faecalis [4]
  MIC: 1 µg/mL (≈ 1.92 µM)
Pseudomonas aeruginosa
  MIC: > 32 µg/mL
Enterococcus faecalis [5]
  MIC: 32 µg/mL (≈ 61.4 µM)
Streptococcus pneumoniae [6]
  MIC: 0.25 µg/mL (≈ 0.479 µM)
Enterobacter cloacae
  MIC: > 32 µg/mL
Klebsiella pneumoniae [7]
  MIC: > 32 µg/mL
Streptococcus pneumoniae [8]
  MIC: 2 µg/mL (≈ 3.83 µM)
Acinetobacter baumannii
  MIC: 16 µg/mL (≈ 30.7 µM)
Staphylococcus aureus [9]
  MIC: 0.5 µg/mL (≈ 0.959 µM)
